# Laboratory results from article PMC8341738 (RSC Chemical Biology, 2021).
# What was measured:
# [1] = biological target: T1, Fra1 (Homo sapiens, UniProt P15407); test: Circular dichroism spectra, 1:1 mixture with Fra1; assay type: binding; conditions: 1:1 with Fra1, 150 μM total peptide, pH 7.0
# T1 sequence (P15407 129-162): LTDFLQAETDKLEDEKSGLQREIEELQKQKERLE
# Outline: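 Fra1 and test peptide mixed 1:1 at 75 μM each (150 μM total) in 10 mM potassium phosphate, 100 mM KF, pH 7.0. Far-UV CD in a 1 mm cell, 300–190 nm, 1 nm steps, 0.5 s per point, three scans averaged. Spectra taken at 20 °C, at 5 °C, and at 20 °C after thermal denaturation to check refolding. Reported as mean residue ellipticity; 222/208 ratio used to judge oligomerisation.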
# [2] = biological target: T1, Fra1; test: Protein-fragment complementation assay; assay type: cell-based; conditions: competition selection in liquid M9 medium, ten rounds, E. coli
# [3] = biological target: T1, Fra1; test: Size-exclusion chromatography, mixture with Fra1; assay type: binding; conditions: Fra1–Fra1W mixture, 20 μM total peptide, pH 7.0; dimeric
# Outline: (§1)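 Peptide mixture at 20 μM total peptide in 10 mM potassium phosphate, 100 mM KF, pH 7.0, run at room temperature on a peptide gel-filtration column at 0.5 mL min⁻¹. Elution times compared against previously characterised monomeric and heterodimeric coiled-coil reference peptides.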
# [4] = system: cJun; test: Size-exclusion chromatography, mixture with cJun; assay type: binding; conditions: cJun–Fra1W mixture, 20 μM total peptide, pH 7.0; monomeric
# Outline: as §1
# [5] = system: Fra1–cJun; test: CD dimer exchange experiments; assay type: binding; conditions: CD at 20 °C, 150 μM total, equimolar, pH 7.0
# Outline: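 Dimer exchange by CD: equimolar peptide mixtures at 150 μM total peptide in 10 mM potassium phosphate, 100 mM potassium fluoride, pH 7.0. Equilibrated spectra recorded at 20 °C in a 1 mm cell, 300–190 nm in 1 nm steps, 0.5 s per wavelength, three scans averaged. Data expressed as mean residue ellipticity and superimposed across mixing orders.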
# [6] = system: cJun; test: Circular dichroism spectra, mixture with cJun; assay type: binding; conditions: CD at 20 °C, mixed with cJun, 150 μM total peptide, pH 7.0
# [7] = system: cJun; test: CD thermal denaturation, mixture with cJun; assay type: binding; conditions: cJun–Fra1W; CD at 222 nm, 150 μM total peptide, pH 7
# Outline: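 Equimolar peptide pair at 150 μM total in 10 mM potassium phosphate, 100 mM KF, pH 7. Ellipticity at 222 nm recorded from 0 to 90 °C in 1 °C steps with a 30 s pause at each step, signal averaged over 4 s. Reversible curves (≥95%) were least-squares fitted to a two-state model (modified Gibbs–Helmholtz) to give Tm.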
# [8] = Circular dichroism spectra, peptides in isolation; assay type: physicochemical; conditions: CD, 150 μM total peptide, 10 mM potassium phosphate, 100 mM potassium fluoride, pH 7.0
# [9] = Size-exclusion chromatography, single peptides; assay type: physicochemical; conditions: Superdex Peptide 10/300 GL; 20 μM total peptide; 10 mM potassium phosphate, 100 mM potassium fluoride, pH 7.0; 0.5 mL min^−1; room temperature; monomeric
# [10] = biological target: T1, Fra1; test: Isothermal titration calorimetry, Fra1W titrated into Fra1; assay type: binding
substance,measurement,setting,value
Ac-KAAALKQKAYALKQQIAALKKQVAALKQKIAALK-NH2 [Fra1W],CD signal vs averaged homomeric signals,[1]; CD at 20 °C,an increase from the averaged homomeric signals of Fra1 and Fra1W
same,222/208 nm ratio,[1]; CD,1.06
same,α-helical content of Fra1–Fra1W complex,[1]; CD,75%
same,α-helical content relative to Fra1 in isolation,[1]; CD,more than three times that of the target Fra1 in isolation
same,PCA selection outcome,[2],one clean DNA sequence in the pool after ten rounds of competition selection passaging
same,SEC elution time (oligomeric state),[3],approximately 19 min
same,SEC elution time (oligomeric state),[4],approximately 20 min
same,dimer exchange on addition of Fra1W to Fra1–cJun,[5],an increase in signal was observed
same,dimer exchange on addition of Fra1 to cJun–Fra1W,[5],the CD signal increased from the average of the component samples
same,dimer exchange on addition of cJun to Fra1–Fra1W,[5],no exchange of binding partner had occurred
same,CD signal vs averaged homomeric signals,[6],superimposed with the averaged homomeric signals
same,thermal denaturation profile vs average of component peptides,[7],no difference from the average of the component peptides
same,helical content,[8],60%
same,SEC elution time (oligomeric state),[9],approximately 20 min
same,Kd,[10],917 nM
same,N (stoichiometric measure of binding),"[10]; ITC, 20 °C, pH 7.0",1.06
